# In ChEMBL document CHEMBL2029265, “2-(Pyrrolidin-1-yl)ethyl-3,4-dihydroisoquinolin-1(2H)-one derivatives as potent and selective histamine-3 receptor antagonists” (J Med Chem, 2012):
# Key:
# CYP3A4 = CYP3A4 (Homo sapiens, UniProt P08684); test: Inhibition of CYP3A4 at 3 uM; format: ADME
# Histamine H3 receptor [1] = target: Histamine H3 receptor (Rattus norvegicus, UniProt Q9QYN8); test: Displacement of [3H]-(R)-alpha-methylhistamine from rat H3 receptor expressed in HEK293T cells after 120 mins by scintillation counting; format: cell-based, HEK-293T
# Histamine H3 receptor [2] = target: Histamine H3 receptor (Homo sapiens, UniProt Q9Y5N1); test: Displacement of [3H]-(R)-alpha-methylhistamine from human H3 receptor expressed in HEK293T cells after 120 mins by scintillation counting; format: cell-based, HEK-293T
# [3] = Terminal half life in Long Evans rat at 10 mg/kg, po administered as single dose; format: ADME, organism-based; set-up: dose 10 mg/kg, route oral; conditions: in vivo, read-out: beta t1/2 (converted)
# Method in brief: (§1)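 Male Long Evans rats, single oral dose 10 mg/kg in 2% Tween/0.5% methyl cellulose in water. Plasma pharmacokinetics.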
# [4] = Tmax in Long Evans rat at 10 mg/kg, po administered as single dose; format: ADME, organism-based; set-up: dose 10 mg/kg, route oral; conditions: in vivo; method in brief: as §1
# [5] = Elimination half life in beagle dog at 2 mg/kg, iv administered as single bolus dose; format: ADME, organism-based, Canis lupus familiaris; set-up: dose 2 mg/kg, route intravenous; conditions: in vivo, read-out: beta t1/2 (converted)
# Method in brief: (§2)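 Male beagle dogs received a single intravenous bolus dose of 2 mg/kg. Plasma clearance, volume of distribution and elimination half-life were determined.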
# Rattus norvegicus [6] = test: Reversal of time-induced cognitive deficit in po dosed rats by novel object recognition test; format: functional; conditions: read-out: MED
# [7] = Oral bioavailability in Long Evans rat at 10 mg/kg administered as single dose; format: ADME, organism-based; conditions: in vivo
# Method in brief: (§3)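 Male Long Evans rats received one oral dose of 10 mg/kg, formulated in 2% Tween/0.5% methyl cellulose in water. Plasma pharmacokinetic parameters were derived from this single dose.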
# Rattus norvegicus [8] = test: Toxicity in rat assessed as epithelial hyperplasia at 600 mg/kg/day administered for 14 days as repeat dose; format: organism-based; conditions: in vivo, 336 h
# Salmonella typhimurium = test: Mutagenic activity in Salmonella typhimurium assessed as revertants by Ames test; format: toxicity, organism-based; conditions: salmonella enterica subsp. enterica serovar typhimurium
# Method in brief: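 Screening Ames bacterial reverse mutation assay in Salmonella typhimurium, run at multiple dosages.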
# [9] = Volume of distribution in beagle dog at 2 mg/kg, iv administered as single bolus dose; format: ADME, organism-based, Canis lupus familiaris; set-up: dose 2 mg/kg, route intravenous; conditions: in vivo
# Method in brief: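 Male beagle dogs, single intravenous bolus 2 mg/kg. Plasma pharmacokinetics.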
# [10] = Clearance in beagle dog at 2 mg/kg, iv administered as single bolus dose; format: ADME, organism-based, Canis lupus familiaris; set-up: dose 2 mg/kg, route intravenous; conditions: in vivo; method in brief: as §2
# [11] = Clearance in Long Evans rat at 2 mg/kg, iv administered as single bolus dose; format: ADME, organism-based; set-up: dose 2 mg/kg, route intravenous; conditions: in vivo
# Method in brief: (§4)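 Male Long Evans rats were given a single intravenous bolus of 2 mg/kg in DMSO/80% PEG 200. Clearance, volume of distribution and elimination half-life were derived.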
# Canis familiaris [12] = test: Toxicity in dog assessed as QTc prolongation at 20 mg/kg/day administered for 14 days as repeat dose; format: organism-based, Canis lupus familiaris; conditions: in vivo, 336 h
# Method in brief: (§5)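 Dogs dosed for 14 days in a repeat-dose toxicity study at 20, 60 and 120 mg/kg/day. Clinical signs and QTc monitored.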
# [13] = Oral bioavailability in beagle dog at 10 mg/kg administered as single dose; format: ADME, organism-based, Canis lupus familiaris; conditions: in vivo
# [14] = Cmax in Long Evans rat at 10 mg/kg, po administered as single dose; format: ADME, organism-based; set-up: dose 10 mg/kg, route oral; conditions: in vivo; method in brief: as §3
# Canis familiaris [15] = test: Toxicity in dog assessed as convulsions at >/= 60 mg/kg/day administered for 14 days as repeat dose; format: organism-based, Canis lupus familiaris; conditions: in vivo, 336 h; method in brief: as §5
# [16] = Volume of distribution in Long Evans rat at 2 mg/kg, iv administered as single bolus dose; format: ADME, organism-based; set-up: dose 2 mg/kg, route intravenous; conditions: in vivo
# Method in brief: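 Male Long Evans rats, single intravenous bolus 2 mg/kg, vehicle DMSO/80% PEG 200. Plasma pharmacokinetics.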
# Rattus norvegicus [17] = test: Toxicity in rat assessed as respiratory distress at 600 mg/kg/day administered for 14 days as repeat dose; format: organism-based; conditions: in vivo, 336 h
# Canis familiaris [18] = test: Toxicity in dog assessed as arrhythmia at 20 mg/kg/day administered for 14 days as repeat dose; format: organism-based, Canis lupus familiaris; conditions: in vivo, 336 h; method in brief: as §5
# [19] = Toxicity in dog; format: organism-based, Canis lupus familiaris; conditions: in vivo
# Method in brief: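 14-day repeat-dose study in dogs at 20, 60 and 120 mg/kg/day, with clinical observation including cardiac rhythm and QTc; maximum tolerated dose derived from findings across dose groups.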
# [20] = Toxicity in rat; format: organism-based; conditions: in vivo
# Method in brief: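 14-day repeat-dose study in rats at 60, 200 and 600 mg/kg/day, with clinical observation and tissue findings; maximum tolerated dose derived from findings across dose groups.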
# [21] = AUC (0 to infinity) in Long Evans rat at 10 mg/kg, po administered as single dose; format: ADME, organism-based; set-up: dose 10 mg/kg, route oral, time infinity; conditions: plasma; method in brief: as §3
# [22] = Elimination half life in Long Evans rat at 2 mg/kg, iv administered as single bolus dose; format: ADME, organism-based; set-up: dose 2 mg/kg, route intravenous; conditions: in vivo, read-out: beta t1/2 (converted); method in brief: as §4
# Mus musculus = test: Reversal of MK-801-induced memory deficit in po dosed mice at measured after 24 hrs by social odor recognition test; conditions: read-out: MED
# Histamine H3 receptor (Homo sapiens, UniProt Q9Y5N1), sequence (Q9Y5N1 whole entry): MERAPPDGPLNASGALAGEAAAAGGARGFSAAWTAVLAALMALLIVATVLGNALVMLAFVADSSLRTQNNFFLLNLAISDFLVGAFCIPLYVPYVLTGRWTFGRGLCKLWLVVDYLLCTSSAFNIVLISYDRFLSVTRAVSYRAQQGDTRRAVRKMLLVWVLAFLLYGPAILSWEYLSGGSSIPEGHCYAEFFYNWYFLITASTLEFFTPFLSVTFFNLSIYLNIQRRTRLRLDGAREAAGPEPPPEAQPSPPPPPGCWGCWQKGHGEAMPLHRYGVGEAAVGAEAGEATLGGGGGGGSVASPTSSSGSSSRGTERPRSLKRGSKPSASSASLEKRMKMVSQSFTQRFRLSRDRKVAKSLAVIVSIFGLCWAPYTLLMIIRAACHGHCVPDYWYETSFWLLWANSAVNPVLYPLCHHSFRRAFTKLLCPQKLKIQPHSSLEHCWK
# Histamine H3 receptor (Rattus norvegicus, UniProt Q9QYN8), sequence (Q9QYN8 whole entry): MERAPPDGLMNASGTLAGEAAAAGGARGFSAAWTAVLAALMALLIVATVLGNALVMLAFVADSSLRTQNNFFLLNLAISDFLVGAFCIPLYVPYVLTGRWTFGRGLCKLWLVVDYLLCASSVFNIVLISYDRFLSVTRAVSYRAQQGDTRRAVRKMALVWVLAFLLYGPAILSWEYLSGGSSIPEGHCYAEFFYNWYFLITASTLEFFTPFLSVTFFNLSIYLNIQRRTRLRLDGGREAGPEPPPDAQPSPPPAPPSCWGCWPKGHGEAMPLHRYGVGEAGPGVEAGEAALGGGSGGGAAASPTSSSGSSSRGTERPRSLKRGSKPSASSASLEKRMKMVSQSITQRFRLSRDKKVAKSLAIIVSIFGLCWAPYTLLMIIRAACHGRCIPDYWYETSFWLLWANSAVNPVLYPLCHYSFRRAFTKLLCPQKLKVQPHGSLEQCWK
# CYP3A4, sequence (P08684 whole entry): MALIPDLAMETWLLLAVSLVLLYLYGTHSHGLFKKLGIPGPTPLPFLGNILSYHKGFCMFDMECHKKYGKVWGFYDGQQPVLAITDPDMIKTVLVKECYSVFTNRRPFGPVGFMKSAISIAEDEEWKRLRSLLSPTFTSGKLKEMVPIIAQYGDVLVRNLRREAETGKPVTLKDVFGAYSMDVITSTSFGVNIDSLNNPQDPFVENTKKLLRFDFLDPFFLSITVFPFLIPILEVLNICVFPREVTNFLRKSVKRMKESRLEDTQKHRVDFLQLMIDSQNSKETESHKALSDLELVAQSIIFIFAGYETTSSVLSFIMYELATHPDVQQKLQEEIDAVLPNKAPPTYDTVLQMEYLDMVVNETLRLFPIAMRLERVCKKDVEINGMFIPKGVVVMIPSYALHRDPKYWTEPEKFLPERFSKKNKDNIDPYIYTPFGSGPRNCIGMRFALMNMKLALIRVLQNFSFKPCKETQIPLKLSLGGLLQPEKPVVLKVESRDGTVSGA
structure (smiles),measurement,setting,value
O=C1c2ccc(-c3ccc(F)cc3)cc2CCN1CCN1CCCCCC1,inhibition at 3 µM,CYP3A4,47%
same,Ki,Histamine H3 receptor [1],47 nM
same,Ki,Histamine H3 receptor [2],5.7 nM
CN(C)C(=O)c1ccc(-c2ccc3c(c2)CCN(CCN2CCCC2)C3=O)cc1.Cl,half-life,[3],48 min
same,Tmax,[4],18 min
same,half-life,[5],96 min
same,minimal effective dose,Rattus norvegicus [6],1 mg/kg
same,bioavailability,[7],85%
same,Activity,Rattus norvegicus [8],Toxic
same,Activity,Salmonella typhimurium,Non-toxic
same,Vd,[9],3.1 L/kg
same,clearance,[10],23 mL/min/kg
same,clearance,[11],87 mL/min/kg
same,Activity,Canis familiaris [12],Toxic
same,bioavailability,[13],57%
same,Cmax,[14],989 ng/mL
same,Activity,Canis familiaris [15],Toxic
same,Vd,[16],2.1 L/kg
same,Activity,Rattus norvegicus [17],Toxic
same,Activity,Canis familiaris [18],Toxic
same,MTD,[19],20 mg/kg/day
same,MTD,[20],200 mg/kg/day
same,AUC(0-inf),[21],1650 ng·h/mL
same,half-life,[22],18 min
same,minimal effective dose,Mus musculus,1 mg/kg
